# IMP-1 inh-1 = inhibitors of Pseudomonas aeruginosa IMP-1 metallo-beta-lactamase. purified IMP-1, nitrocefin hydrolysis, epi-absorbance fluorescence. 0.45% of 290,000 active. inhibition, % at 5.6 µM. AID 1556;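 active = inhibition above the mean plus 3 SD of all compounds in the same screening run, cut at about 4.5% in these data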;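 note: 0% = IMP-1 with DMSO and 100% = DMSO wells lacking enzyme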
#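 Assay system: purified recombinant IMP-1 beta-lactamase. Input: IMP-1 0.2 nM before substrate addition. Buffer or medium: Zinc- and detergent-supplemented HEPES buffer, pH 7.1. Schedule: 25 °C, 15 min preincubation, 25 min reaction. Signal: Epi-absorbance fluorescence, 480 nm excitation, 530 nm emission. Evaluation: percent inhibition from optical density relative to buffer-blank wells.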
# PAFAH1B2 FP inh = blocks human PAF acetylhydrolase 1b catalytic subunit 2. 1.2% of 340,000 active. recombinant PAFAH1B2, FP-rhodamine activity probe, fluorescence polarization. inhibition, % at 3.39 µM. P68402. AID 492953;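 active = inhibition above the mean of all tested compounds plus 3 SD, cut at about 24% in these data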;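 note: 0% = enzyme with DMSO and 100% = wells lacking PAFAH1B2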
# VIM-2 inh = inhibitors of Pseudomonas aeruginosa VIM-2 metallo-beta-lactamase. purified VIM-2, nitrocefin hydrolysis, epi-absorbance fluorescence. inhibition, % at 5.6 µM. 0.89% of 290,000 active;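 active = inhibition above the mean of all tested compounds plus 3 SD, cutoff set per screening run, cut at about 7.5% in these data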;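 note: red hydrolysis product quenches plate fluorescence so inhibitors raise well fluorescence; 0% = enzyme with DMSO and 100% = DMSO without enzyme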
# PAFAH1B3 inh = blocks human PAF acetylhydrolase 1B catalytic subunit 3. inhibition, % at 3.39 µM. recombinant PAFAH1B3, FP-rhodamine probe, fluorescence polarization. Q15102. 0.28% of 340,000 active;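 active = inhibition above the screen-wide average of all tested compounds plus 3 SD, cut at about 25% in these data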;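 note: 0% = enzyme with DMSO only and 100% = wells lacking PAFAH1B3 protein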
# pPAFAH FP inh = pPAFAH (human) enzyme inhibition; AID 463082; inhibition, % at 3.39 µM; recombinant pPAFAH, FP-rhodamine probe fluorescence polarization; 1.5% of 330,000 active;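 active = inhibition above the mean inhibition across the screen plus 3 SD, cut at about 25% in these data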;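 note: inhibitors block binding of the rhodamine activity-based probe so polarization drops; 0% = enzyme with DMSO and 100% = wells lacking pPAFAH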
# Target sequence (Q13093 whole entry, looked up): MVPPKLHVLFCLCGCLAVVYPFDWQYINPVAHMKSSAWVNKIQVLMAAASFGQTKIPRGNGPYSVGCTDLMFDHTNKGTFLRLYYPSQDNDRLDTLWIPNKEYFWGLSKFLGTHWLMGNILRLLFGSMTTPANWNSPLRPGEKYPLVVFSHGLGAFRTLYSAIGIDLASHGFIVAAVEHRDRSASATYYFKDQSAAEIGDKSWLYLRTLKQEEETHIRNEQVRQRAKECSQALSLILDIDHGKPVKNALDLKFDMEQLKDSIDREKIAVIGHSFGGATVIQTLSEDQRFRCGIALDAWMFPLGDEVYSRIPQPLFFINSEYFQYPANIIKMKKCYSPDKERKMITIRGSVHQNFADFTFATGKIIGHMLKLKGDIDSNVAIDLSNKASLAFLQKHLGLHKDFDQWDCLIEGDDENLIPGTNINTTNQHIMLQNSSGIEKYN
# PAFAH2 FP inh = inhibitors of human PAFAH2 | Q99487 | recombinant PAFAH2, FP-rhodamine activity probe, fluorescence polarization | inhibition, % at 3.39 µM | 0.99% of 340,000 active | AID 492956;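 active = inhibition above the mean over all tested compounds plus 3 SD, cut at about 30% in these data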;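 note: inhibitors block probe labeling of enzyme so polarization drops; 0% = enzyme with DMSO and 100% = wells lacking PAFAH2 protein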
# IMP-1 inh-2 = blocks IMP-1 metallo-beta-lactamase in VIM-2 selectivity screen. purified IMP-1, nitrocefin hydrolysis, epi-absorbance fluorescence. AID 1856. shares compounds with VIM-2 inh. 1,300 tested, under 10 active. inhibition, % at 5.6 µM; call rule not given here;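 note: 0% = enzyme with vehicle and 100% = vehicle without enzyme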
# VIM-2 FRET inh = inhibits VIM-2 in FRET assay to exclude epi-absorbance artifacts; purified VIM-2, CCF2 FRET substrate hydrolysis; 23% of 1,300 active; inhibition, % at 5.6 µM; AID 1857; shares compounds with VIM-2 inh;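 active = inhibition above the mean of all tested compounds plus 3 SD, cut at about 19% in these data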;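 note: 0% = VIM-2 plus DMSO and 100% = no enzyme wells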
# TEM-1 counter = selectivity counter-screen for VIM-2 inhibitors: E. coli TEM-1 inhibitors. Purified TEM-1, nitrocefin hydrolysis, epi-absorbance fluorescence. shares compounds with VIM-2 inh. 3% of 1,300 active. inhibition, % at 5.6 µM;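 active = inhibition above that campaign's mean inhibition plus 3 SD, cut at about 0.46% in these data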;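 note: 0% = TEM-1 with DMSO and 100% = TEM-1 with 100 µM potassium clavulanate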
# Target sequence (P62593 whole entry, looked up): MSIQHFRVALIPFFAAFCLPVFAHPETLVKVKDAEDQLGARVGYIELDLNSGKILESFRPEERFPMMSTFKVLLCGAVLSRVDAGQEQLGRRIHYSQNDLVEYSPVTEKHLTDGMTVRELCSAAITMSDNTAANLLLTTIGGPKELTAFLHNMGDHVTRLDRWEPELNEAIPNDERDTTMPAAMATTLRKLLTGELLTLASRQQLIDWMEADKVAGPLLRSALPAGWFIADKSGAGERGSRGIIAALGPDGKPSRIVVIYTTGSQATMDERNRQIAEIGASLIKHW
# VIM-2 confirm 2 = confirmation of P. aeruginosa VIM-2 metallo-beta-lactamase inhibitors | shares compounds with VIM-2 inh | purified VIM-2, nitrocefin hydrolysis, epi-absorbance | inhibition, % at 5.6 µM | 96% of 1,300 active;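 active = inhibition of the VIM-2 beta-lactamase enzyme above about 11% from the earlier first-round screen, limit read from the data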;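 note: 0% = VIM-2 with DMSO and 100% = buffer wells without enzyme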
# An asterisk follows results filed as active; x = not tested or not shown. This is a sample that favours compounds with a hit; in the whole collection about 3.6% have one here.
SMILES,IMP-1 inh-1,PAFAH1B2 FP inh,VIM-2 inh,PAFAH1B3 inh,pPAFAH FP inh,PAFAH2 FP inh,IMP-1 inh-2,VIM-2 FRET inh,TEM-1 counter,VIM-2 confirm 2
O=C(N1CCCCC1)C1(c2ccccc2)CCOCC1,1,4,-2,-2,-2,6,x,x,x,x
S=c1[nH]nc(-c2ccc3ccccc3n2)n1-c1ccc2c(c1)OCCO2,-2,-2,20*,-4,-3,-4,-3,38*,-7,22*
Cc1ccc(-c2nn3cnnc3c3ccccc23)cc1,-1,-6,17*,3,3,4,-3,2,-5,27*
Cc1ccc(Nc2cc(-c3ccccc3)nc3ncnn23)cc1,-1,-6,-2,8,13,-4,x,x,x,x
Cc1ccc(-c2nn3c(C)nnc3c3ccccc23)cc1S(=O)(=O)NC(C)(C)CO,-1,7,22*,12,2,17,-5,2,-6,37*
Cc1ccc(CSc2ccc3nnc(-c4ccccn4)n3n2)cc1,-3,5,21*,3,3,0,-4,-3,-6,34*
O=C(Nc1ccc(F)cc1)c1oc2ccccc2c1NC(=O)C1CC1,-1,9,-2,3,-5,-8,x,x,x,x
O=C(CN1C(=O)NC2(CCCC2)C1=O)Oc1ccc2ccc(=O)oc2c1,x,2,x,3,-7,-5,x,x,x,x
O=C(COc1ccc2c3c(c(=O)oc2c1)CCC3)NCCN1CCOCC1,-1,-1,19*,3,2,6,-3,-16,-5,25*
O=C(CCCN1C(=O)/C(=C\c2cccs2)SC1=S)Nc1cccc(C(=O)O)c1,-4,-2,-3,3,8,9,x,x,x,x
Cn1ccnc1SCC(=O)Nc1ccc2nc(SCC(=O)NC3CC3)sc2c1,-2,x,13*,x,2,x,-3,36*,-6,25*
c1ccc2c(Nc3ccc4c(c3)OCCO4)c3c(nc2c1)CCCC3,-1,2,15*,3,12,-2,-3,-5,-2,23*
Cc1cc(C)n2cc(CSc3nnc(-c4ccccc4)o3)nc2n1,1,5,16*,-3,3,0,-3,30*,-3,21*
O=C(CCNC(=O)C1CCN(S(=O)(=O)c2ccc(F)cc2)CC1)NCc1ccc(F)cc1,-1,27*,-4,7,4,6,x,x,x,x
CN1CCN(Cc2cc(COCc3ccccc3)c3cccnc3c2O)CC1,-2,-1,12*,12,9,11,-3,33*,-5,33*
COc1ccc(-c2nc(C#N)c(NCCCN(C)C)o2)cc1OC,3,-5,12*,-2,-4,2,-2,1,-6,27*
C(=N\Nc1ncnc2sc3c(c12)CCC3)/c1ccncc1,-5,4,34*,3,12,4,-2,-6,-4,53*
Cc1c(N2C(=O)/C(=C/c3cccc4ccccc34)SC2=S)c(=O)n(-c2ccccc2)n1C,0,6,50*,1,8,3,1,13,-4,12*
CC(=C/c1ccccc1)/C=N/n1c(-c2ccco2)n[nH]c1=S,-2,12,17*,4,8,12,-3,38*,-7,23*
CCc1cc2c(CN3CCN(CCO)CC3)cc(=O)oc2cc1O,-3,3,18*,12,3,-3,-3,-19,-7,25*
Cc1c(OCC(=O)C(C)(C)C)ccc2c3c(c(=O)oc12)CCCC3,-4,2,5,1,9,18,x,x,x,x
C=CCn1c(C)nnc1SCC(=O)Nc1oc(C)c2c(C)n[nH]c(=O)c12,x,-1,x,-11,-2,-6,x,x,x,x
Cc1cnc(NC(=O)CC2OC(=O)c3ccccc32)s1 (configuration not stated),x,-1,x,4,x,9,x,x,x,x
O=C(O)CC/C(=C\c1cc([N+](=O)[O-])ccc1Cl)c1nc2ccccc2s1,1,0,21*,10,11,12,-1,49*,-1,34*
COc1cc(/C=N/NC(=O)c2cccc([N+](=O)[O-])c2)cc(OC)c1O,-5,5,-5,8,5,2,x,x,x,x
SMILES,IMP-1 inh-1,PAFAH1B2 FP inh,VIM-2 inh,PAFAH1B3 inh,pPAFAH FP inh,PAFAH2 FP inh,IMP-1 inh-2,VIM-2 FRET inh,TEM-1 counter,VIM-2 confirm 2
O=c1nc(/C=C/c2ccc(-c3ccc(F)cc3)o2)cc(C(F)(F)F)[nH]1,0,x,0,x,4,x,x,x,x,x
Nc1c(N(Cc2ccccc2)C(=O)COc2ccc([N+](=O)[O-])cc2)c(=O)[nH]c(=O)n1Cc1ccccc1,x,1,x,4,x,0,x,x,x,x
CSCc1cc(N(C)c2ccccc2)nc(-c2ccccn2)n1,-3,2,64*,8,14,2,-4,-56,-7,72*
C[C@@H]1COC(=O)[C@@H](Cc2ccc(F)cc2)C/C=C\C[C@@H](CC(=O)NCCO)C(=O)N1,x,0,x,11,0,1,x,x,x,x
Cc1ccc2oc(=O)c3cc(C(=O)N4CCN(C)CC4)sc3c2c1,-1,3,13*,6,4,-3,-4,4,-9,20*
CCOC(=O)N1CCC(NC(=O)c2ccc3c(c2)N(C)C(=O)/C(=C/c2cccc(OC)c2)S3)CC1,-1,0,1,0,7,-12,x,x,x,x
CCn1ccnc1CNC(=O)C1CCC(=O)N(Cc2cccc(C(F)(F)F)c2)C1 (configuration not stated),-3,2,-3,6,3,5,x,x,x,x
CN1N=C(N)c2cn(C3OC(COP(=O)(O)O)C(O)C3O)c3ncnc1c23 (configuration not stated),x,1,x,6,x,1,x,x,x,x
O=C1Cc2c([nH]c3ccc([N+](=O)[O-])cc23)-c2ccccc2N1,x,3,x,8,x,-9,x,x,x,x
COc1cccc(-n2c(CCn3nc(C)c([N+](=O)[O-])c3C)n[nH]c2=S)c1,-3,2,14*,9,0,-5,-3,38*,-4,25*
COc1ccc(C(=O)COC(=O)c2cnc(C)cn2)c(OC)c1,x,3,x,8,7,11,x,x,x,x
Cc1ccc(C(=O)OCC(=O)N2CCCC2)cc1,-3,-1,-4,16,3,13,x,x,x,x
Cc1nn(C)cc1/C=C1\SC(=S)NC1=O,-4,1,-2,-1,0,-7,x,x,x,x
